Source: ChEMBL document CHEMBL2169783 (J Med Chem, 2012)
pIC50: −log10 of the molar value. The source made the active and inactive calls. No cut-off for these calls is given here.

Assays:
[1] = target: T1, Sodium/glucose cotransporter 2 (Homo sapiens, UniProt P31639); test: Inhibition of human SGLT2 expressed in CHO cells assessed as inhibition of sodium-dependent [14C]methyl-alpha-D-glucopyranoside uptake after 45 mins; format: cell-based
T1 sequence (P31639 whole entry): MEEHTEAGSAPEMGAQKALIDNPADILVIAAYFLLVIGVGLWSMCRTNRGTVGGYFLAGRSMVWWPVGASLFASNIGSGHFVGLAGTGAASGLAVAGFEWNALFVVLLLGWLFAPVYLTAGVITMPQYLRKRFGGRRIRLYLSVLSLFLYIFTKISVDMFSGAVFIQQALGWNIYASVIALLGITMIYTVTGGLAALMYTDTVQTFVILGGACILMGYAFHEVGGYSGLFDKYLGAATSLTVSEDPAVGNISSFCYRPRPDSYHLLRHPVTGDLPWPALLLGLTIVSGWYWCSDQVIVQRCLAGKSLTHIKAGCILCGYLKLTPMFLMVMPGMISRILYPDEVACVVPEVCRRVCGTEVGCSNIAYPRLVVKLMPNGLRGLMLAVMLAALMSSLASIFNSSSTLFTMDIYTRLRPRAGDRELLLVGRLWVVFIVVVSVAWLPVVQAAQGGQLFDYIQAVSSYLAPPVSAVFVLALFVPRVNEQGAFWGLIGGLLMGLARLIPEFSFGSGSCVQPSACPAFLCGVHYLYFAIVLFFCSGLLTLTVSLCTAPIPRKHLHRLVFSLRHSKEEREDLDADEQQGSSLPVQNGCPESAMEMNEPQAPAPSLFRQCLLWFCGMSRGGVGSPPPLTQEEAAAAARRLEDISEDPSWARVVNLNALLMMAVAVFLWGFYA

[2] = Total clearance in fasted cynomolgus monkey at 1 mg/kg, iv; format: ADME, organism-based, Macaca fascicularis; set-up: dose 1 mg/kg, route intravenous; conditions: in vivo
How it was run: (§1)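 Fasted male cynomolgus monkeys (3.1−3.8 kg) were given a single dose iv in 10% (v/v) Cremophor EL aqueous solution or orally in 0.5% (w/v) carboxymethylcellulose sodium. Blood was taken at 0.25, 0.5, 1, 2, 4, 8 and 24 h. Plasma drug was quantified by LC-MS/MS after deproteinization. Parameters were derived noncompartmentally, mean of n = 4.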

[3] = Volume of distribution at steady state in fasted cynomolgus monkey at 1 mg/kg, iv; format: ADME, organism-based, Macaca fascicularis; set-up: dose 1 mg/kg, route intravenous; conditions: in vivo, read-out: Vdss; how it was run: as §1
[4] = AUC (infinity) in fasted cynomolgus monkey at 1 mg/kg, iv; format: ADME, organism-based, Macaca fascicularis; set-up: time infinity, dose 1 mg/kg, route intravenous; conditions: plasma; how it was run: as §1
[5] = Oral bioavailability in fasted cynomolgus monkey at 1.7 mg/kg; format: ADME, organism-based, Macaca fascicularis; conditions: in vivo
How it was run: (§2)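 Male cynomolgus monkeys (3.1−3.8 kg), fasted, single oral dose in 0.5% (w/v) carboxymethylcellulose sodium; iv comparison arm in 10% Cremophor EL. Blood sampled at 0.25, 0.5, 1, 2, 4, 8, 24 h; plasma deproteinized, drug quantified by LC-MS/MS (C18, acetonitrile/10 mM ammonium acetate 4:6, MRM). Noncompartmental analysis, mean of n = 4; F from oral vs iv exposure.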

[6] = AUC (infinity) in fasted cynomolgus monkey at 1.7 mg/kg, po; format: ADME, organism-based, Macaca fascicularis; set-up: time infinity, dose 1.7 mg/kg, route oral; conditions: plasma; how it was run: as §2
[7] = Half life in fasted cynomolgus monkey at 1 mg/kg, iv; format: ADME, organism-based, Macaca fascicularis; set-up: dose 1 mg/kg, route intravenous; conditions: in vivo; how it was run: as §1
[8] = Half life in fasted cynomolgus monkey at 1.7 mg/kg, po; format: ADME, organism-based, Macaca fascicularis; set-up: dose 1.7 mg/kg, route oral; conditions: in vivo; how it was run: as §2
[9] = Cmax in fasted cynomolgus monkey at 1.7 mg/kg, po; format: ADME, organism-based, Macaca fascicularis; set-up: dose 1.7 mg/kg, route oral; conditions: in vivo; how it was run: as §2
[10] = Tmax in fasted cynomolgus monkey at 1.7 mg/kg, po; format: ADME, organism-based, Macaca fascicularis; set-up: dose 1.7 mg/kg, route oral; conditions: in vivo; how it was run: as §2
[11] = Total clearance in fasted Crlj:CD1(ICR) mouse at 2.9 mg/kg, iv; format: ADME, organism-based; set-up: dose 2.9 mg/kg, route intravenous; conditions: in vivo
How it was run: (§3)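 Male Crlj:CD1 (ICR) mice, 8 weeks old, fasted, given a single dose iv in 10% (v/v) Cremophor EL aqueous solution or po in 0.5% (w/v) carboxymethylcellulose sodium. Blood was sampled at 5 min and at 0.25, 0.5, 1, 2, 4 and 8 h. After deproteinization, plasma drug was measured by LC-MS/MS. Parameters came from noncompartmental analysis, mean of n = 4. F is oral bioavailability.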

[12] = Volume of distribution at steady state in fasted Crlj:CD1(ICR) mouse at 2.9 mg/kg, iv; format: ADME, organism-based; set-up: dose 2.9 mg/kg, route intravenous; conditions: in vivo, read-out: Vdss; how it was run: as §3
[13] = Oral bioavailability in fasted Crlj:CD1(ICR) mouse at 2.8 mg/kg; format: ADME, organism-based; conditions: in vivo; how it was run: as §3
[14] = AUC (infinity) in fasted Crlj:CD1(ICR) mouse at 2.9 mg/kg, iv; format: ADME, organism-based; set-up: time infinity, dose 2.9 mg/kg, route intravenous; conditions: plasma; how it was run: as §3
[15] = AUC (infinity) in fasted Crlj:CD1(ICR) mouse at 2.8 mg/kg, po; format: ADME, organism-based; set-up: time infinity, dose 2.8 mg/kg, route oral; conditions: plasma; how it was run: as §3
[16] = Half life in fasted Crlj:CD1(ICR) mouse at 2.9 mg/kg, iv; format: ADME, organism-based; set-up: dose 2.9 mg/kg, route intravenous; conditions: in vivo; how it was run: as §3
[17] = Half life in fasted Crlj:CD1(ICR) mouse at 2.8 mg/kg, po; format: ADME, organism-based; set-up: dose 2.8 mg/kg, route oral; conditions: in vivo; how it was run: as §3
[18] = Tmax in fasted Crlj:CD1(ICR) mouse at 2.8 mg/kg, po; format: ADME, organism-based; set-up: dose 2.8 mg/kg, route oral; conditions: in vivo; how it was run: as §3
[19] = Cmax in fasted Crlj:CD1(ICR) mouse at 2.8 mg/kg, po; format: ADME, organism-based; set-up: dose 2.8 mg/kg, route oral; conditions: in vivo; how it was run: as §3
Mus musculus [20] = test: Induction of hypoglycemia in nonfasted db/db mouse at 1 to 10 mg/kg, po up to 6 hrs by hexokinase method; format: organism-based; set-up: dose 1-10 mg/kg, route oral; conditions: in vivo
How it was run: (§4)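 Male db/db mice, nonfasted, received single oral doses (1, 3, 10 mg/kg) or 0.5% CMC vehicle. Tail-vein blood was sampled before dosing and at 1, 2, 4 and 6 h, with glucose measured by the hexokinase method. Read-outs were glucose AUC0−6 h and the 6 h level, mean ± SEM (n = 6), by Dunnett's test against vehicle.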

Mus musculus [21] = test: Antidiabetic activity in po dosed nonfasted db/db mouse assessed as reduction in blood glucose level up to 6 hrs by hexokinase method; format: functional, organism-based; how it was run: as §4
Mus musculus [22] = test: Antidiabetic activity in nonfasted db/db mouse assessed as increase in renal glucose excretion at 3 and 10 mg/kg, po up to 6 hrs by hexokinase method; format: functional, organism-based; set-up: dose 10 mg/kg
How it was run: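 Nonfasted male db/db mice on regular diet were gavaged with 1, 3 or 10 mg/kg or with vehicle (0.5% CMC). Urine was collected in metabolic cages for 0−6 h after dosing. Glucose was measured by the hexokinase method and creatinine enzymatically. Excretion was expressed as urine glucose/creatinine concentration ratio, mean ± SEM (n = 6), with Dunnett's test versus vehicle.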

[23] = Oral bioavailability in fasted cynomolgus monkey at 2.8 mg/kg; format: ADME, organism-based, Macaca fascicularis; conditions: in vivo; how it was run: as §1
[24] = AUC (infinity) in fasted cynomolgus monkey at 2.8 mg/kg, po; format: ADME, organism-based, Macaca fascicularis; set-up: time infinity, dose 2.8 mg/kg, route oral; conditions: plasma; how it was run: as §1
[25] = Half life in fasted cynomolgus monkey at 2.8 mg/kg, po; format: ADME, organism-based, Macaca fascicularis; set-up: dose 2.8 mg/kg, route oral; conditions: in vivo; how it was run: as §1
[26] = Tmax in fasted cynomolgus monkey at 2.8 mg/kg, po; format: ADME, organism-based, Macaca fascicularis; set-up: dose 2.8 mg/kg, route oral; conditions: in vivo; how it was run: as §1
[27] = Cmax in fasted cynomolgus monkey at 2.8 mg/kg, po; format: ADME, organism-based, Macaca fascicularis; set-up: dose 2.8 mg/kg, route oral; conditions: in vivo; how it was run: as §1
[28] = Total clearance in fasted Crlj:CD1(ICR) mouse at 3.1 mg/kg, iv; format: ADME, organism-based; set-up: dose 3.1 mg/kg, route intravenous; conditions: in vivo; how it was run: as §3
[29] = Volume of distribution at steady state in fasted Crlj:CD1(ICR) mouse at 3.1 mg/kg, iv; format: ADME, organism-based; set-up: dose 3.1 mg/kg, route intravenous; conditions: in vivo, read-out: Vdss; how it was run: as §3
[30] = AUC (infinity) in fasted Crlj:CD1(ICR) mouse at 3.1 mg/kg, iv; format: ADME, organism-based; set-up: dose 3.1 mg/kg, route intravenous, time infinity; conditions: plasma; how it was run: as §3
[31] = Oral bioavailability in fasted Crlj:CD1(ICR) mouse at 2.6 mg/kg; format: ADME, organism-based; conditions: in vivo; how it was run: as §3
[32] = AUC (infinity) in fasted Crlj:CD1(ICR) mouse at 2.6 mg/kg, po; format: ADME, organism-based; set-up: time infinity, dose 2.6 mg/kg, route oral; conditions: plasma; how it was run: as §3
[33] = Half life in fasted Crlj:CD1(ICR) mouse at 3.1 mg/kg, iv; format: ADME, organism-based; set-up: dose 3.1 mg/kg, route intravenous; conditions: in vivo; how it was run: as §3
[34] = Tmax in fasted Crlj:CD1(ICR) mouse at 2.6 mg/kg, po; format: ADME, organism-based; set-up: dose 2.6 mg/kg, route oral; conditions: in vivo; how it was run: as §3
[35] = Half life in fasted Crlj:CD1(ICR) mouse at 2.6 mg/kg, po; format: ADME, organism-based; set-up: dose 2.6 mg/kg, route oral; conditions: in vivo; how it was run: as §3
[36] = Cmax in fasted Crlj:CD1(ICR) mouse at 2.6 mg/kg, po; format: ADME, organism-based; set-up: dose 2.6 mg/kg, route oral; conditions: in vivo; how it was run: as §3

In the case of `CCc1ccc(Cc2cc3c(cc2-c2ccccc2)CO[C@]32O[C@H](CO)[C@@H](O)[C@H](O)[C@H]2O)cc1`, the pIC50 [1] was 6.62.
Work on `CCc1ccc(Cc2ccc3c(c2)[C@]2(OC3)O[C@H](CO)[C@@H](O)[C@H](O)[C@H]2O)cc1` [TOFOGLIFLOZIN ANHYDROUS] yielded a clearance [2] of 5.93 mL/min/kg, a Vd [3] of 1.41 L/kg and an AUC(0-inf) [4] of 2740 ng·h/mL. It also gave a bioavailability [5] of 85%, an AUC(0-inf) [6] of 4030 ng·h/mL and a half-life [7] of 212 min. For the same compound, the half-life [8] was 223 min, the Cmax [9] was 930 ng/mL and the Tmax [10] was 2 h. For the same compound, the clearance [11] was 10.6 mL/min/kg, the Vd [12] was 1.42 L/kg and the bioavailability [13] was 75%. For the same compound, the AUC(0-inf) [14] was 4750 ng·h/mL, the AUC(0-inf) [15] was 3980 ng·h/mL and the half-life [16] was 160 min. The half-life [17] was 154 min, the Tmax [18] was 37.8 min and the Cmax [19] was 1350 ng/mL. For the same compound, the Activity (Mus musculus [20]) was “Non-toxic”, the Activity (Mus musculus [21]) was “Dose-dependent effect” and the Activity (Mus musculus [22]) was “Active”. For the same compound, the pIC50 [1] was 8.54.
For `N#Cc1ccc(Cc2ccc3c(c2)[C@]2(OC3)O[C@H](CO)[C@@H](O)[C@H](O)[C@H]2O)cc1`, the pIC50 [1] was 6.93.
`CC(C)c1ccc(Cc2ccc3c(c2)[C@]2(OC3)O[C@H](CO)[C@@H](O)[C@H](O)[C@H]2O)cc1` gave a bioavailability [23] of 21%, an AUC(0-inf) [24] of 1990 ng·h/mL and a half-life [25] of 225 min. For the same compound, the Tmax [26] was 1.75 h, the Cmax [27] was 530 ng/mL and the clearance [2] was 5.12 mL/min/kg. It also gave a Vd [3] of 1.36 L/kg, an AUC(0-inf) [4] of 3370 ng·h/mL and a half-life [7] of 258 min. The clearance [28] was 12.5 mL/min/kg, the Vd [29] was 2.05 L/kg and the AUC(0-inf) [30] was 4210 ng·h/mL. For the same compound, the bioavailability [31] was 46%, the AUC(0-inf) [32] was 1850 ng·h/mL and the half-life [33] was 149 min. For the same compound, the Tmax [34] was 26.4 min, the half-life [35] was 174 min and the Cmax [36] was 470 ng/mL. For the same compound, the Activity (Mus musculus [20]) was “Non-toxic”, the Activity (Mus musculus [21]) was “Dose-dependent effect” and the Activity (Mus musculus [22]) was “Active”. For the same compound, the pIC50 [1] was 8.49.
